Test [1] addresses Tyrosine-protein kinase ABL1 (Homo sapiens) (UniProt P00519). As to the kind of experiment: Displacement of abl from GNF2 resin using affinity chromatography at 1000 uM by competition binding assay.
Test [2] is described as follows: Cytotoxic activity against mouse 32D Bcr-abl negative cells.
Test [3] can be described thus: Cytotoxic activity against mouse 32D cells transfected with p210 Bcr-abl. Format: cell-based.
Test [4] addresses Tyrosine-protein kinase ABL1 (Homo sapiens) (UniProt P00519). As to the kind of experiment: Binding affinity to dephosphorylated human recombinant abl. An outline of the steps:
(§1)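 Recombinant human abl (1 μg), either Src-phosphorylated or tyrosine phosphatase-treated, incubated 1 h at 4 °C with immobilized GNF-3 resin; after five washes bound protein eluted by boiling in Laemmli buffer and detected by SDS-PAGE/anti-abl immunoblot. Immobilized methyl analogue used as control matrix.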

Test [5] has the same target. As to the kind of experiment: Binding affinity to phosphorylated human recombinant abl. An outline of the steps:
as §1

Activity calls are given as the source filed them. The calls are words filed in the database; no cut-off is given here.

Chain of Tyrosine-protein kinase ABL1 (Homo sapiens) (P00519 whole entry): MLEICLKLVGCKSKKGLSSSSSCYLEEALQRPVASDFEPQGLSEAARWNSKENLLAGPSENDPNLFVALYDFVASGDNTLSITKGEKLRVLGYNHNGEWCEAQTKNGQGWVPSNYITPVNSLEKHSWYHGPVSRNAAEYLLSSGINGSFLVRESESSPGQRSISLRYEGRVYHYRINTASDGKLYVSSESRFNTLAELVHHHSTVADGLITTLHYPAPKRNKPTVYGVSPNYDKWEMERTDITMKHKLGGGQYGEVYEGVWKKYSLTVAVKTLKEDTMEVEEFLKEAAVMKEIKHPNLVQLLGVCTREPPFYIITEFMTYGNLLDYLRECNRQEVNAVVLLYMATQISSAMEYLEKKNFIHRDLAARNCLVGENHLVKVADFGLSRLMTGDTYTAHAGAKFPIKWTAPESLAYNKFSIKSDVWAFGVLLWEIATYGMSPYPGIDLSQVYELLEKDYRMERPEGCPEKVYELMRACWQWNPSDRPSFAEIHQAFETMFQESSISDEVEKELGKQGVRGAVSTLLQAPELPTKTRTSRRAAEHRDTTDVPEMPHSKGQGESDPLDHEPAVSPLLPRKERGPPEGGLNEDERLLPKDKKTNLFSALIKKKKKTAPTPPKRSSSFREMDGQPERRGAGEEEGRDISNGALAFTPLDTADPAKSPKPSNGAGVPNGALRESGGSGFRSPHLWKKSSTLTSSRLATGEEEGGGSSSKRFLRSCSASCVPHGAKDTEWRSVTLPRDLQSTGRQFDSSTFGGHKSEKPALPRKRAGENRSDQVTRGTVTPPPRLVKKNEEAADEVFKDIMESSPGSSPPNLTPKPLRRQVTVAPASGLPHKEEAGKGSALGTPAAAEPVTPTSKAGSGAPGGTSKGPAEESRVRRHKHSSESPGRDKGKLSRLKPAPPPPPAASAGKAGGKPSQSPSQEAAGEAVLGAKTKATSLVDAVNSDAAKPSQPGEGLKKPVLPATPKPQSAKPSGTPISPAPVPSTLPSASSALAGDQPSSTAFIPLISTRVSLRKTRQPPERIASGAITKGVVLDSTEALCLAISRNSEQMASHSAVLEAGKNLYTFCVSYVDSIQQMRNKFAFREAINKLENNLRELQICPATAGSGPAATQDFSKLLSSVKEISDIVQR

Consider `Nc1ncnc2c1ncn2[C@@H]1O[C@H](COP(=O)(O)OP(=O)(O)OP(=O)(O)O)[C@@H](O)[C@H]1O`, for which the outcome in test [1] was Active.

By IC50 is commonly meant the concentration needed to halve the response being measured. Low readings indicate greater potency, high ones weaker potency. Turning to `FC(F)(F)Oc1ccc(Nc2cc(NCCN3CCOCC3)ncn2)cc1`, the IC50 is over 40000 nM in test [2] and 400 nM in test [3].

For `NCCOCCOCCOCCOCCOCCNC(=O)c1cccc(-c2cc(Nc3ccc(OC(F)(F)F)cc3)ncn2)c1`, the result in test [4] and in test [5] was Active.

The values above are taken from ChEMBL document CHEMBL1240306, “Allosteric inhibitors of Bcr-abl-dependent cell proliferation” (Nat Chem Biol, 2006).
